Where a SMILES comes first, the peptide text is derived from it.
Experiments:
rat type I collagen [1] = target: rat type I collagen (Rattus norvegicus, UniProt P02454+P02466); assay: SPR affinity of peptides for type I collagen; type: binding; conditions: for Rmax: SPR, 1:1 binding; for kon: read-out: 1:1 binding ka; for koff: read-out: Kd (dissociation rate constant)
In short: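 Rat type I collagen preconcentrated in sodium acetate (pH 5.0) and amine-coupled to a CM5 chip. Peptide in sodium acetate buffer at five concentrations, 30 µL/min; 100 s contact, 80 s dissociation. Regeneration with glycine 2.0 for 30 s. Three cycles, multicycle kinetics; K_D calculated.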

type I collagen = conditions: isothermal titration calorimetry and enzyme-linked immunosorbent assays; ref [14] (Lei et al.); cited from earlier work
collagen membrane [2] = assay: Calcium ion adsorption by collagen membrane, ICP-MS; conditions: 0.1 mM peptide, pH 7.0, 37 °C, 7 d, n = 9, p < 0.0001
collagen membrane [3] = assay: TGA of mineralized collagen membrane; conditions: 0.1 mM peptide, 37 °C, 7 d; n = 9; p < 0.0001
type I collagen fiber = assay: Collagen fiber mineralization, TEM/SAED/EDS; conditions: 0.1 mM peptide, 7 d; for electron density distribution of collagen fiber (TEM): 3.90 mM CaCl2, 3.83 mM Na2HPO4, pH 7.0, 37 °C; for SAED arc-shaped patterns (hkl) of hydroxyapatite: 37 °C, control one ring (300); for calcium and phosphate distribution (EDS) / fiber mineralization: pH 7.0, 37 °C; for fiber mineralization: TEM
In short: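 Type I collagen fibers self-assembled in 50 mM glycine/200 mM KCl (pH 9.2), room temperature, 20 min, on nickel grids at 37 °C for 12 h, then fixed in 0.05% glutaraldehyde for 1 h. Grids immersed at 37 °C for 7 d in 3.90 mM CaCl₂/3.83 mM Na₂HPO₄ (pH 7.0) with 0.1 mM peptide, changed every 24 h. Peptide-free control. Rinsed, ethanol-dehydrated; TEM, SAED, EDS.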

[4] = Mechanical properties of remineralized dentin; set-up: species or system human; conditions: compared with MDP-a group; 2 w mineralization
In short: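 Nanoindentation of the new mineral layer on dentin slices after 2 w of remineralization, tested alongside sound and etched slices. Conditions: 10 mN force, 10 s loading, 2 s hold, Poisson's ratio 0.28. Five points per sample, nine samples per group. Elastic modulus and microhardness derived from load–displacement curves; one-way ANOVA with Tukey.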

[5] = Dentin slice remineralization, SEM and tubule plugging rate; set-up: species or system human; conditions: 0.1 mM peptide 12 h; for plugging rate of dentinal tubules vs control: SEM 3,000×, p < 0.0001; for dentinal tubule diameters (SEM surface) / mineral depth in dentin tubules (SEM cross section) / mineral growth on dentin (SEM surface): then artificial saliva pH 7.0, 2 w
In short: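 Human third-molar crown dentin cut to 5 × 5 × 2 mm slices and polished. Etched with 35% phosphoric gel for 30 s, 5.25% NaOCl for 1 min, sonicated 10 min. Soaked in 0.1 mM peptide for 12 h, rinsed, then 2 w in artificial saliva (pH 7.0) refreshed daily. Peptide-free control. SEM of surface and cross-section; plugging rate from open-tubule counts at 3,000×; n = 9; one-way ANOVA with Tukey.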

[6] = TEM/SAED/EDS of calcium phosphate; type: physicochemical; conditions: TEM; 0.1 mM peptide, pH 7.0; control: irregularly shaped aggregates
rat type I collagen [7] = target: rat type I collagen (rat, UniProt P02454 152-1207; P02466 86-1125); assay: SPR
Chain of rat type I collagen (rat, UniProt P02454 152-1207; P02466 86-1125) (P02454 152-1207, chain 1 of 2): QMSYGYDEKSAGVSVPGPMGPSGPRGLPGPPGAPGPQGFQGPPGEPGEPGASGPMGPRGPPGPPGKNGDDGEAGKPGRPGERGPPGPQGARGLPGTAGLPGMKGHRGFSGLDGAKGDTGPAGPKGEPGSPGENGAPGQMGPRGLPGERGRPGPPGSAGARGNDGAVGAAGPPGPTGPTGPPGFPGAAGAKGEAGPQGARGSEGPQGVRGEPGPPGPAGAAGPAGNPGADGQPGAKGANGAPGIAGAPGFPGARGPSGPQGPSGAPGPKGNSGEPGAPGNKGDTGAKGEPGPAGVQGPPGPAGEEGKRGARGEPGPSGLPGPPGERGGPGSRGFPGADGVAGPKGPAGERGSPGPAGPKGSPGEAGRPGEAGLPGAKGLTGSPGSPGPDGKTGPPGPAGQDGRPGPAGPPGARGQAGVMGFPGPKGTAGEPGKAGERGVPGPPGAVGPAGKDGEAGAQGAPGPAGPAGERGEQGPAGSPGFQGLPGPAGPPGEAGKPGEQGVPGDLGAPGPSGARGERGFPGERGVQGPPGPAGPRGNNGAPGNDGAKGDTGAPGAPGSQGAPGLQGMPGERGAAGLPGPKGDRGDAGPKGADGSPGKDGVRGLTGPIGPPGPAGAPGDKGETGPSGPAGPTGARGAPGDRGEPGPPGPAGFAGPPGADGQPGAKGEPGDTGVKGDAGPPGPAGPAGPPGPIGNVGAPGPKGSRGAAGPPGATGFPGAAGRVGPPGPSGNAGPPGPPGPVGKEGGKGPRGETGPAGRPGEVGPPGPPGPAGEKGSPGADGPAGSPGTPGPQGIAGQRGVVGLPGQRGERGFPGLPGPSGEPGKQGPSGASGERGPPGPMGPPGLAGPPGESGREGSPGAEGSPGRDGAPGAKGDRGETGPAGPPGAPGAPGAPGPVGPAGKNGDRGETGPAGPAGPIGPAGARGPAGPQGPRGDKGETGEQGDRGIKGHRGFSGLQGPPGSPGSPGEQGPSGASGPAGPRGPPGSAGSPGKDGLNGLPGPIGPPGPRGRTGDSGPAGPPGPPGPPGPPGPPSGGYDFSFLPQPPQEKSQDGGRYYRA
Chain of rat type I collagen (rat, UniProt P02454 152-1207; P02466 86-1125) (P02466 86-1125, chain 2 of 2): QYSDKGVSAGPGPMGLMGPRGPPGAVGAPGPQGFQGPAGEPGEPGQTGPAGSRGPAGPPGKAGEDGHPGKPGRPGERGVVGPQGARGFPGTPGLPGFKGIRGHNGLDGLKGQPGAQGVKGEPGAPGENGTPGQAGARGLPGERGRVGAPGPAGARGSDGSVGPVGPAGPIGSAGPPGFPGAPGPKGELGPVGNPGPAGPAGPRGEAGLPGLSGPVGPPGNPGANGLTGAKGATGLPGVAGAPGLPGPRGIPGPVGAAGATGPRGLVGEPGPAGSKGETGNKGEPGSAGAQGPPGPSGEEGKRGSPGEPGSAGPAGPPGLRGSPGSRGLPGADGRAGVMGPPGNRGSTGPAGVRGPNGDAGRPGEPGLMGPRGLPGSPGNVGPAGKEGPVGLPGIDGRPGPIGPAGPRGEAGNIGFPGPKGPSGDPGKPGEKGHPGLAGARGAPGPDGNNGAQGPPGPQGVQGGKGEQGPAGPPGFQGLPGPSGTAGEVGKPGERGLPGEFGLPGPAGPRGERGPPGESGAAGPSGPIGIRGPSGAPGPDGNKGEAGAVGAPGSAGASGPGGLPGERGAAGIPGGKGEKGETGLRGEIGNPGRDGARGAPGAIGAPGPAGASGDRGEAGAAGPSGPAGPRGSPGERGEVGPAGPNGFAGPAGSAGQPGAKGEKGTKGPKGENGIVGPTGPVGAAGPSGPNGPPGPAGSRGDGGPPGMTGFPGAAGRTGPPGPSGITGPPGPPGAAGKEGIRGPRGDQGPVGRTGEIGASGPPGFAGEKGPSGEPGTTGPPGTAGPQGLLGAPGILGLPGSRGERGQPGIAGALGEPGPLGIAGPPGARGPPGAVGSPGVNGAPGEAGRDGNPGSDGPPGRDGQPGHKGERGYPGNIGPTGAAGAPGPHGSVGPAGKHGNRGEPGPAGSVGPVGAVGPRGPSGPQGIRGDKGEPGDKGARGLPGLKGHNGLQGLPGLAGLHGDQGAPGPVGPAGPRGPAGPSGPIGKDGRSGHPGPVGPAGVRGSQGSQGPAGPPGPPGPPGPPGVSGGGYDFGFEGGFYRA

Molecule	Rmax (rat type I collagen [1]) [RU]	kon (rat type I collagen [1]) [M⁻¹ s⁻¹]	koff (rat type I collagen [1]) [s⁻¹]	electron density distribution of collagen fiber (TEM) (type I collagen fiber)	SAED arc-shaped patterns (hkl) of hydroxyapatite (type I collagen fiber)	calcium and phosphate distribution (EDS) (type I collagen fiber)	fiber mineralization (type I collagen fiber)	plugging rate of dentinal tubules vs control ([5]; artificial saliva 2 w, n = 9)	dentinal tubule diameters (SEM surface) [5]	mineral depth in dentin tubules (SEM cross section) [5] [μm]	mineral growth on dentin (SEM surface) [5]	morphology of particles [6]	Kd (rat type I collagen [7]) [µM]	further results
CC(C)C[C@H](NC(=O)[C@H](CC(N)=O)NC(=O)[C@H](CS)NC(=O)[C@H](CO)NC(=O)[C@H](CCC(=O)O)NC(=O)[C@H](CCCCN)NC(=O)[C@@H]1CCCN1C(=O)[C@@H](N)CS)C(=O)N[C@@H](Cc1ccccc1)C(=O)N[C@H](C(=O)N[C@@H](CC(C)C)C(=O)N[C@@H](CCCCN)C(=O)N[C@@H](CC(=O)O)C(=O)O)C(C)C [CBP1495, reference compound] (H-CPKESCNLFVLKD-OH; N-terminus and C-terminus assumed)	190942.7	10600	0.624											binding to type I collagen (type I collagen): can bind to type I collagen with strong affinity
CC(C)C[C@H](NC(=O)[C@H](CC(N)=O)NC(=O)[C@H](CS)NC(=O)[C@H](CO)NC(=O)[C@H](CCC(=O)O)NC(=O)[C@H](CCCCN)NC(=O)[C@@H]1CCCN1C(=O)[C@@H](N)CS)C(=O)N[C@@H](Cc1ccccc1)C(=O)N[C@H](C(=O)N[C@@H](CC(C)C)C(=O)N[C@@H](CCCCN)C(=O)N[C@@H](CC(=O)O)C(=O)N[C@@H](CC(=O)O)C(=O)N[C@@H](CO)C(=O)N[C@@H](CO)C(=O)N[C@@H](CC(=O)O)C(=O)N[C@@H](CO)C(=O)N[C@@H](CO)C(=O)N[C@@H](CC(=O)O)C(=O)N[C@@H](CO)C(=O)N[C@@H](CO)C(=O)O)C(C)C [MDP-3DSS] (H-CPKESCNLFVLKDDSSDSSDSS-OH; N-terminus and C-terminus assumed)	65526.7	30800	0.58	uniform and dense electron distribution, with significantly increased electron density, indicating a highly mineralized structure	002,112,401,122	highly concentrated along the fiber axis, with a minimal presence of these ions outside the fiber	evident fiber mineralization	increased significantly	significantly reduced	7	dense mineral growth was observed on the surface and inside the dentinal tubules	aggregated particles arranged in loose chains		calcium ion adsorption by collagen membrane, MDP-3DSS vs MDP-a (collagen membrane [2]): promoted the adsorption of calcium ions by collagen more effectively than MDP-a; residual mineral content (TGA) (collagen membrane [3]): highest residual mineral content; elastic modulus and microhardness relative to sound dentin [4]: closer to those of sound dentin group; plugging rate of dentinal tubules, MDP-3DSS vs MDP-a ([5]; artificial saliva 2 w, n = 9, p = 0.0019): greater plugging rate of dentinal tubules
CC(C)C[C@H](NC(=O)[C@H](Cc1c[nH]c2ccccc12)NC(=O)[C@H](CS)NC(=O)[C@H](CO)NC(=O)[C@H](Cc1c[nH]c2ccccc12)NC(=O)[C@H](Cc1c[nH]c2ccccc12)NC(=O)[C@H](CC(=O)O)NC(=O)[C@@H](N)CS)C(=O)N[C@@H](CC(=O)O)C(=O)N[C@H](C(=O)N[C@@H](CC(C)C)C(=O)N[C@@H](CCCCN)C(=O)N[C@@H](CC(=O)O)C(=O)O)C(C)C [MDP-a] (H-CDWWSCWLDVLKD-OH; N-terminus and C-terminus assumed)	53152.0	32900	0.594	increase in electron density, the distribution along the collagen fiber was notably uneven, with a substantial amount of electrons present outside the fiber	002,300	more scattered along the fiber axis	evident fiber mineralization	increased significantly	significantly reduced	7	dense mineral growth was observed on the surface and inside the dentinal tubules	uneven, dense, spherical aggregated particles		
CPKESCNLFVLKDDSSDSSDSS [MDP-3DSS]													18.9	
CDWWSCWLDVLKD [MDP-a]													18	
CPKESCNLFVLKD [CBP1495]													59	
